Data: ChEMBL document CHEMBL3108729, “Design, synthesis and anticonvulsant evaluation of N-(benzo[d]thiazol-2-ylcarbamoyl)-2-methyl-4-oxoquinazoline-3(4H)-carbothioamide derivatives: a hybrid pharmacophore approach” (Eur J Med Chem, 2013)
Active and inactive are the calls of the source. No cut-off for these calls is given here.

Columns and labels:
Mus musculus [1] = test: Neurotoxicity in ip dosed albino mouse after 0.5 hrs by rotorod test; assay type: toxicity, organism-based; conditions: in vivo
How it was run: (§1)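 Swiss mice, four per dose, received 30, 100 or 300 mg/kg i.p. and were placed on a rotorod at 0.5 and 4 h. Neurotoxicity meant failure to keep balance for 1 min. The value reported is the minimum dose affecting half or more of the mice.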

Mus musculus [2] = test: Neurotoxicity in ip dosed albino mouse after 4 hrs by rotorod test; assay type: toxicity, organism-based; conditions: in vivo; how it was run: as §1
Mus musculus [3] = test: Anticonvulsant activity in albino mouse assessed as protection against maximal electroshock-induced seizures at 300 mg/kg, ip measured after 0.5 hrs; assay type: functional, organism-based; design: dose 300 mg/kg
Mus musculus [4] = test: Anticonvulsant activity in ip dosed albino mouse assessed as protection against maximal electroshock-induced seizures after 4 hrs; assay type: functional; conditions: read-out: MED
Mus musculus [5] = test: Anticonvulsant activity in albino mouse assessed as protection against maximal electroshock-induced seizures at 300 mg/kg, ip measured after 4 hrs; assay type: functional, organism-based; design: dose 300 mg/kg
Mus musculus [6] = test: Anticonvulsant activity in ip dosed albino mouse assessed as protection against maximal electroshock-induced seizures after 0.5 hrs; assay type: functional; conditions: read-out: MED
Mus musculus [7] = test: Neurotoxicity in albino mouse at 300 mg/kg, ip after 4 hrs by rotorod test; assay type: toxicity, organism-based; design: dose 300 mg/kg, route intraperitoneal; conditions: in vivo; how it was run: as §1

Structure (SMILES)	MTC (Mus musculus [1])	MTC (Mus musculus [2])	Activity (Mus musculus [3])	minimal effective dose (Mus musculus [4])	Activity (Mus musculus [5])	minimal effective dose (Mus musculus [6])	Activity (Mus musculus [7])
Cc1nc2cc(F)ccc2c(=O)n1C(=S)NC(=O)Nc1nc2ccc(OC(F)(F)F)cc2s1	100 mg/kg	300 mg/kg	inactive	300 mg/kg			
Cc1nc2cc(Cl)ccc2c(=O)n1C(=S)NC(=O)Nc1nc2cc(Cl)ccc2s1					inactive	300 mg/kg	
COc1ccc2nc(NC(=O)NC(=S)n3c(C)nc4cc(Cl)ccc4c3=O)sc2c1			inactive		inactive		
Cc1ccc2nc(NC(=O)NC(=S)n3c(C)nc4cc(F)ccc4c3=O)sc2c1			inactive		inactive		
Cc1nc2ccccc2c(=O)n1C(=S)NC(=O)Nc1nc2c(Br)cccc2s1			inactive		inactive		
Cc1nc2ccccc2c(=O)n1C(=S)NC(=O)Nc1nc2c(Cl)cccc2s1	300 mg/kg		inactive		inactive		Non-toxic
Cc1nc2ccccc2c(=O)n1C(=S)NC(=O)Nc1nc2ccc(O)cc2s1			inactive		inactive		
Cc1nc2ccccc2c(=O)n1C(=S)NC(=O)Nc1nc2cc(Cl)ccc2s1	100 mg/kg			300 mg/kg		100 mg/kg	Non-toxic
Cc1nc2cc(Cl)ccc2c(=O)n1C(=S)NC(=O)Nc1nc2ccc(O)cc2s1			inactive		inactive		
Cc1nc2cc(F)ccc2c(=O)n1C(=S)NC(=O)Nc1nc2ccc(Cl)cc2s1	100 mg/kg				inactive	300 mg/kg	Non-toxic
Cc1nc2ccccc2c(=O)n1C(=S)NC(=O)Nc1nc2ccc(Br)cc2s1	300 mg/kg			300 mg/kg		100 mg/kg	Non-toxic
Cc1nc2cc(F)ccc2c(=O)n1C(=S)NC(=O)Nc1nc2ccc(F)cc2s1			inactive		inactive		
Cc1nc2cc(F)ccc2c(=O)n1C(=S)NC(=O)Nc1nc2ccc(Br)cc2s1	300 mg/kg				inactive	300 mg/kg	Non-toxic
Cc1nc2cc(F)ccc2c(=O)n1C(=S)NC(=O)Nc1nc2cc(Cl)ccc2s1	100 mg/kg	300 mg/kg			inactive	300 mg/kg	
Cc1ccc2nc(NC(=O)NC(=S)n3c(C)nc4cc(Cl)ccc4c3=O)sc2c1			inactive		inactive		
Cc1nc2cc(F)ccc2c(=O)n1C(=S)NC(=O)Nc1nc2c(Br)cccc2s1	300 mg/kg				inactive	300 mg/kg	Non-toxic
